Measurements from different studies.
Lines come from different studies, so protocols differ.
Action: inhibitor
HDAC4: Histone deacetylase 4 (HDAC4, Homo sapiens, UniProt P56524)
BLK: Tyrosine-protein kinase Blk (BLK, Homo sapiens, UniProt P51451)
SLCO1B3: Solute carrier organic anion transporter family member 1B3 (SLCO1B3, Homo sapiens, UniProt Q9NPD5)
VCP: Transitional endoplasmic reticulum ATPase (VCP, Homo sapiens, UniProt P55072)
SLCO1B3 M233I: Solute carrier organic anion transporter family member 1B3 (SLCO1B3, Homo sapiens, UniProt Q9NPD5, M233I)
P4HB: Protein disulfide-isomerase (P4HB, Homo sapiens, UniProt P07237)

| Compound | target | assay | conditions | IC50 |
| --- | --- | --- | --- | --- |
| O=C(NO)c1ccc(Cn2cnc3c(Nc4cccc([N+](=O)[O-])c4)ncnc32)cc1 | HDAC4 | enzyme activity |  | 0.531 µM |
| C=CC(=O)Nc1cccc(Oc2nc(Nc3ccc(N4CCN(C)CC4)cc3)nc3ccoc23)c1 | BLK | enzyme activity |  | < 0.000254 µM |
| CCc1oc2ccccc2c1C(=O)c1cc(Br)c(O)c(Br)c1 | SLCO1B3 | transporter uptake, radiometric | oocytes | 25.3 µM |
| Cc1c(C(N)=O)c2ccccc2n1-c1nc2c(c(NCc3ccccc3)n1)CCCN2 | VCP | enzyme activity, ADP detection |  | 0.393 µM |
| CC(=O)O[C@H]1C(=O)[C@@]2(C)[C@H]([C@H](OC(=O)c3ccccc3)[C@]3(O)C[C@H](OC(=O)[C@H](O)[C@@H](NC(=O)c4ccccc4)c4ccccc4)C(C)=C1C3(C)C)[C@]1(OC(C)=O)CO[C@@H]1C[C@@H]2O | SLCO1B3 M233I | transporter uptake, radiometric | 2 min | > 100 µM |
| CONC(=O)c1cccc2c1cc(C)n2-c1nc2c(c(NCc3ccccc3)n1)CCCN2 | VCP | enzyme activity, ADP detection |  | 0.026 µM |
| COc1cccc2c1C(=O)c1c(O)c3c(c(O)c1C2=O)C[C@@](O)(C(=O)CO)C[C@@H]3O[C@H]1C[C@H](N)[C@H](O)[C@H](C)O1 | SLCO1B3 M233I | transporter uptake, radiometric | 2 min | > 100 µM |
| Cc1cc2c(C(N)=O)nccc2n1-c1nc2c(c(NCc3ccccc3)n1)CCCN2 | VCP | enzyme activity, ADP detection |  | 0.121 µM |
| CCc1oc2cc(F)ccc2c1C(=O)c1cc(Br)c(O)c(Br)c1 | Solute carrier family 2, facilitated glucose transporter member 9 (SLC2A9, Homo sapiens, UniProt Q9NRM0) | transporter uptake | oocytes | 30.4 µM |
| Cc1cc2c(C(N)=O)cncc2n1-c1nc2c(c(NCc3ccccc3)n1)CCCN2 | VCP | enzyme activity, ADP detection |  | 0.082 µM |
| O=C(OC[C@H]1O[C@@H](OC(=O)c2cc(O)c(O)c(O)c2)[C@H](OC(=O)c2cc(O)c(O)c(O)c2)[C@@H](OC(=O)c2cc(O)c(O)c(O)c2)[C@@H]1OC(=O)c1cc(O)c(O)c(O)c1)c1cc(O)c(O)c(O)c1 | P4HB | enzyme activity, fluorescence |  | 2.9 µM |
| CONC(=O)c1c(C)n(-c2nc3c(c(NCc4ccccc4)n2)CCCN3)c2ccccc12 | VCP | enzyme activity, ADP detection |  | 1.64 µM |
| O=C(O[C@@H]1Cc2c(O)cc(O)cc2O[C@@H]1c1ccc(O)c(O)c1)c1cc(O)c(O)c(O)c1 | P4HB | enzyme activity, fluorescence |  | > 500 µM |
| NC/C(=C\F)COc1cccc(Cn2c(=S)[nH]c(=O)c3[nH]cnc32)c1 | Lactoperoxidase (LPO, Bos taurus, UniProt P80025) | enzyme activity |  | 7.5 µM |
| Cc1cc(O)c(-c2ccc([C@@H](C)CN(C)C)cc2)c2c1[nH]c(=O)c1sccc12 | Cyclin-dependent kinase 13, with cyclin K (CDK13, Homo sapiens, UniProt Q14004) | enzyme activity |  | > 1 µM |
| CN(Cc1cnc2nc(N)nc(N)c2n1)c1ccc(C(=O)N[C@@H](CCC(=O)O)C(=O)O)cc1 | SLCO1B3 | transporter uptake, radiometric | 2 min | 0.498 µM |
| Cc1cc2c(C(N)=O)cccc2n1-c1nc2c(c(NCc3ccncc3)n1)CCCN2 | VCP | enzyme activity, ADP detection |  | 0.381 µM |
| O=c1c(O)cc([C@H]2Oc3cc(O)cc(O)c3C[C@H]2O)cc2c([C@H]3Oc4cc(O)cc(O)c4C[C@H]3O)cc(O)c(O)c12 | P4HB | enzyme activity, fluorescence |  | > 500 µM |
| CC#CC(=O)N1CCC[C@H]1c1nc(-c2ccc(C(=O)Nc3ccccn3)cc2)c2c(N)nccn12 | BLK | enzyme activity |  | 4.22 µM |
| COc1ccc(N(Cc2nc(-c3ccc(F)cc3)cs2)C(=O)CCCCCC(=O)NO)cc1 | HDAC4 | enzyme activity |  | > 10 µM |
| Cc1cc2c(C(N)=O)cccc2n1-c1nc2c(c(NCc3cccnc3)n1)CCCN2 | VCP | enzyme activity, ADP detection |  | 0.115 µM |
| Nc1cnccc1Nc1ccc(Cl)c(Cl)c1 | G/T mismatch-specific thymine DNA glycosylase (TDG, Homo sapiens, UniProt Q13569) | enzyme activity |  | > 100 µM |
| CC#CC(=O)N[C@H]1CCCN(c2c(F)cc(C(N)=O)c3[nH]c(C)c(C)c23)C1 | BLK | enzyme activity |  | 0.00692 µM |
| COc1ccc(N(Cc2csc(-c3ccccc3)n2)C(=O)CCCCCC(=O)NO)cc1 | HDAC4 | enzyme activity |  | > 10 µM |
| CC(C)n1c(/C=C/C(O)CC(O)CC(=O)O)c(-c2ccc(F)cc2)c2ccccc21 (centres unmarked) | SLCO1B3 M233I | transporter uptake, radiometric | 2 min | 11 µM |
| O=C(O[C@@H]1[C@@H](O)[C@H](Oc2cc(O)c3c(c2)O[C@H](c2ccccc2)CC3=O)O[C@@H]2COC(=O)c3cc(O)c(O)c(O)c3-c3c(cc(O)c(O)c3O)C(=O)O[C@@H]12)c1cc(O)c(O)c(O)c1 | Protein disulfide-isomerase A4 (PDIA4, Homo sapiens, UniProt P13667) | enzyme activity, fluorescence |  | 7.8 µM |
